The source of these data is PMC10825487 (Heliyon, 2024).

This test addresses DENV2 NS2B-NS3 protease (Dengue virus type 2, UniProt P29990). Briefly: DENV2 NS2B-NS3 protease inhibition assay. It is filed as biochemical. To be noted: for fold decrease of inhibitory activity: based on IC50, compared to 3e; for IC50: IC50 (Table 3), in vitro inhibition of DENV2 NS2B-NS3 protease, two decimals. The method, boiled down:
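Recombinant DENV-2 NS2B-NS3 protease (pQE-30, E. coli XL1-Blue MRF', IPTG-induced, Ni-NTA-purified) at 3.5 µM in 200 mM Tris-HCl pH 8.5. Preincubated with test compound (700 µM screen; 5.5–700.0 µM for IC50) for 10 min at 37 °C. Then 150 µM Boc-Gly-Arg-Arg-MCA added, 1 h at 37 °C. AMC read at ex 365/em 410 nm. % inhibition relative to enzyme+substrate control, buffer blank subtracted. n = 3; IC50 by nonlinear regression.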

DENV2 NS2B-NS3 protease, sequence (P29990 1346-1475): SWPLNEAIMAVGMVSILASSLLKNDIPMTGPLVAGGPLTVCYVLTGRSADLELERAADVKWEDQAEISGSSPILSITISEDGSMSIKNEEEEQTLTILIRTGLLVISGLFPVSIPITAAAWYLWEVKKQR
DENV2 NS2B-NS3 protease, sequence (P29990 1476-1653): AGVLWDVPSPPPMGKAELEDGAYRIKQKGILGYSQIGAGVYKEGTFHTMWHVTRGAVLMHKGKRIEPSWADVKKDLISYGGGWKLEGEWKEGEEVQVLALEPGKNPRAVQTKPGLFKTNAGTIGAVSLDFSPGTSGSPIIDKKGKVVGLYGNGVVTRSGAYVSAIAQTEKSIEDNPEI

The inhibition is the change of the read-out against control, counted positive when it falls. The low end stands for little suppression, the high end for strong suppression. `COc1ccc(-c2nc3cc4nc5ccccc5nc4cc3[nH]2)cc1[N+](=O)[O-]` [Compound 3a, 2-(4-methoxy-3-nitrophenyl)-1H-imidazo [4,5-b]phenazine]: the inhibition at 700 µM stood at 83.5 ± 1.96% and the “fold decrease of inhibitory activity” value came out at 1 fold.

In the case of `Oc1ccccc1-c1nc2cc3nc4ccccc4nc3cc2[nH]1` [Compound 3b, 2-(2-hydroxyphenyl)-1H-imidazo [4,5-b]phenazine], the inhibition at 700 µM came out at 46.6 ± 1.68%.

For `COc1ccc(-c2nc3cc4nc5ccccc5nc4cc3[nH]2)cc1OC` [Compound 3c, 2-(3,4-dimethoxyphenyl)-1H-imidazo [4,5-b]phenazine], testing at 700 µM gave an inhibition of 55.31 ± 0.39%.

As to `COc1cc([N+](=O)[O-])ccc1-c1nc2cc3nc4ccccc4nc3cc2[nH]1` [Compound 3d, 2-(2-methoxy-4-nitrophenyl)-1H-imidazo [4,5-b]phenazine], the inhibition at 700 µM came to 83.9 ± 1.67% and the “fold decrease of inhibitory activity” value is listed as 1.4 fold.

One may read the IC50 as the concentration that inhibits the measured activity by half. For the compound `O=[N+]([O-])c1ccc(-c2nc3cc4nc5ccccc5nc4cc3[nH]2)cc1O` [Compound 3e, 2-(3-hydroxy-4-nitrophenyl)-1H-imidazo [4,5-b]phenazine], 700 µM produced 95.5 ± 1.75% inhibition and the IC50 was 54.8 µM.

Turning to `Oc1c(Br)cccc1-c1nc2cc3nc4ccccc4nc3cc2[nH]1` [Compound 3f, 2-(3-bromo-2-hydroxyphenyl)-1H-imidazo [4,5-b]phenazine], 700 µM produced 70.8 ± 1.46% inhibition.

Turning to `COc1cc(-c2nc3cc4nc5ccccc5nc4cc3[nH]2)cc(OC)c1OC` [Compound 3g, 2-(3,4,5-trimethoxyphenyl)-1H-imidazo [4,5-b]phenazine], 700 µM produced 53.3 ± 2.76% inhibition.

Compound `Oc1ccc(-c2nc3cc4nc5ccccc5nc4cc3[nH]2)c(O)c1` [Compound 3h, 2-(2,4-dihydroxyphenyl)-1H-imidazo [4,5-b]phenazine] came in with an inhibition at 700 µM of 84.7 ± 1.26%.

In turn, `CC(C)c1ccc(-c2nc3cc4nc5ccccc5nc4cc3[nH]2)cc1` [Compound 3i, 2-(4-isopropylphenyl)-1H-imidazo [4,5-b]phenazine] displayed an inhibition at 700 µM of 75.68 ± 0.26%.

In the case of `Oc1ccc(-c2nc3cc4nc5ccccc5nc4cc3[nH]2)cc1` [Compound 3j, 2-(4-hydroxyphenyl)-1H-imidazo [4,5-b]phenazine], 700 µM produced 60.3 ± 2.27% inhibition and the “fold decrease of inhibitory activity” value is given as 3 fold.

Take `FC(F)(F)Oc1ccc(-c2nc3cc4nc5ccccc5nc4cc3[nH]2)cc1` [Compound 3k, 2-(4-(trifluoromethoxy)phenyl)-1H-imidazo [4,5-b]phenazine]: the inhibition at 700 µM is 63.3 ± 2.8% and the IC50 came to 71.9 µM.

In the case of `Fc1ccccc1-c1nc2cc3nc4ccccc4nc3cc2[nH]1` [Compound 3l, 2-(2-fluorophenyl)-1H-imidazo [4,5-b]phenazine], at 700 µM the inhibition was 78.23 ± 0.03%.

In turn, `Fc1ccc(-c2nc3cc4nc5ccccc5nc4cc3[nH]2)cc1` [Compound 3m, 2-(4-fluorophenyl)-1H-imidazo [4,5-b]phenazine] yielded an inhibition at 700 µM of 84.8 ± 0.89%. Moreover, the “fold decrease of inhibition” value (based on IC50, compared to 3k) is 2.2 fold.

Take `O=c1c(O)c(-c2ccc(O)c(O)c2)oc2cc(O)cc(O)c12` [Quercetin, reference compound]: at 700 µM the inhibition was 90.27 ± 0.49% and inhibition was half-maximal at 105 µM (IC50).
